Tests used:
[1] = biological target: T1, Serine/threonine-protein kinase Chk1 (Homo sapiens, UniProt O14757); assay: Inhibition of human recombinant Chk1 using biotinylated AKT substrate after 30 mins by Alphascreen biochemical assay
T1 sequence (O14757 whole entry): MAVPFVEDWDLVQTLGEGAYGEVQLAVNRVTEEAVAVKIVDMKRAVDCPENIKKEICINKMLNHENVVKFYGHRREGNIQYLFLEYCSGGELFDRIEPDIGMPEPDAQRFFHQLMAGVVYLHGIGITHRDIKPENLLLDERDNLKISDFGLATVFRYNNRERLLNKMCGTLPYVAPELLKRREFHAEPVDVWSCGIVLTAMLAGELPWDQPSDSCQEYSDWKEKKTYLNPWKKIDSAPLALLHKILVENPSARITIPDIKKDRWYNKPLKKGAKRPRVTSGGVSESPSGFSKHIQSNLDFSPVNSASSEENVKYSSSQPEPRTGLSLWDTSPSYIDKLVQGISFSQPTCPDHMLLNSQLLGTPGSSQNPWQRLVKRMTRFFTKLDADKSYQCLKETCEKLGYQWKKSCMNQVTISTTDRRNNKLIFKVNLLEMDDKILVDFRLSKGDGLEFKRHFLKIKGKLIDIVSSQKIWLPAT

[2] = biological target: T1, Serine/threonine-protein kinase Chk1; assay: Inhibition of CHK1 in human HT29 cells assessed as phosphorylation of histone H3 after 24 hrs by checkpoint abrogation cellular assay; assay type: cell-based, HT-29
[3] = biological target: Acetylcholinesterase (Homo sapiens, UniProt P22303); assay: Inhibition of human acetylcholine esterase by horseradish peroxidase-coupled fluorescence assay
Summary of the method: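 Human AChE at 0.006 U/ml, with 0.25 μM acetylcholine chloride, 0.06 U/ml choline oxidase, 0.05 U/ml horseradish peroxidase and 200 μM Amplex Red, in proprietary buffer with test compound. Incubated 30 min at 25 °C. Fluorescence read.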

Chain of Acetylcholinesterase (P22303 whole entry): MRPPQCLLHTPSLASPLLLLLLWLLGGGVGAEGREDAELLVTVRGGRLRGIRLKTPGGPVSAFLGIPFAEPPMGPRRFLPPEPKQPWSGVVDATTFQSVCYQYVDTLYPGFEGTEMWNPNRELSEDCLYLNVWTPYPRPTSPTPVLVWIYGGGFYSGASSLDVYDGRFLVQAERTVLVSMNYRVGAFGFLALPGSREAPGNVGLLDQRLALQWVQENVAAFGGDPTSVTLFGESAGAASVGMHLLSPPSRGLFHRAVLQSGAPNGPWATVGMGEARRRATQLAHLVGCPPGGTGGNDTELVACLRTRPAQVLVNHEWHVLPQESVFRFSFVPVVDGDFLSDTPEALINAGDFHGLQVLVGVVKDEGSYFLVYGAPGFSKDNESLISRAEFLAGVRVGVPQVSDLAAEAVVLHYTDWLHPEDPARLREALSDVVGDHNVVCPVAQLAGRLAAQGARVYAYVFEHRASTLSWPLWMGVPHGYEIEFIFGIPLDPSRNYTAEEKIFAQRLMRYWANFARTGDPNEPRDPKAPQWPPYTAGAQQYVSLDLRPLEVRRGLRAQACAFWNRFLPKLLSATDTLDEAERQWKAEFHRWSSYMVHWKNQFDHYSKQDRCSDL

Structure (SMILES) | IC50 [1] [µM] | EC50 [2] [µM] | IC50 [3] [µM]
N#Cc1cc2c(cn1)[nH]c1ncc(O)cc12 | 0.0381 | > 5 | –
c1cc(-c2cc3c(cn2)[nH]c2ncc(-c4ccc(CN5CCCCC5)cc4)cc23)ccn1 | 0.0091 | 1.57 | 0.777
CC1(C)CCN(Cc2ccc(-c3cnc4[nH]c5cnc(C#N)cc5c4c3)cc2)CC1 | 0.0044 | 0.172 | 0.011
COc1cc2c(cn1)[nH]c1ncc(-c3ccc(CN4CCCCC4)cc3)cc12 | 0.0198 | 0.986 | –
CN1CCN(c2cccc(-c3cnc4[nH]c5cnc(C#N)cc5c4c3)c2)CC1 | 0.0019 | 0.133 | 4.77
N#Cc1cc2c(cn1)[nH]c1ncc(-c3cccnc3)cc12 | 0.0765 | > 5 | –
CN1CCN(c2ccc(-c3cnc4[nH]c5cnc(C#N)cc5c4c3)cc2)CC1 | – | – | 0.018
N#Cc1cc2c(cn1)[nH]c1ncc(-c3cccs3)cc12 | 0.0202 | 0.478 | –
c1cc(-c2cnc3[nH]c4cnc(-c5cnoc5)cc4c3c2)ccc1CN1CCCCC1 | 0.0011 | 0.145 | 0.659
CCN1CCc2cc(-c3cnc4[nH]c5cnc(C#N)cc5c4c3)ccc2C1 | 0.0023 | 0.152 | 0.16
c1nnc(-c2cc3c(cn2)[nH]c2ncc(-c4ccc(CN5CCCCC5)cc4)cc23)o1 | 0.00095 | 0.103 | 0.45
N#Cc1cc2c(cn1)[nH]c1ncc(-c3ccc(CN4CCC(F)CC4)cc3)cc12 | 0.005 | 0.0958 | 0.89
N#Cc1cc2c(cn1)[nH]c1ncc(Br)cc12 | 0.14 | – | –
c1cncc(-c2cc3c(cn2)[nH]c2ncc(-c4ccc(CN5CCCCC5)cc4)cc23)c1 | 0.00095 | 0.0751 | 0.493
N#Cc1cc2c(cn1)[nH]c1ncc(-c3ccccn3)cc12 | 0.127 | > 5 | –
N#Cc1cc2c(cn1)[nH]c1ncc(-c3ccoc3)cc12 | 0.0166 | 0.18 | –
N#Cc1cc2c(cn1)[nH]c1ncc(-c3ccc(N4CCOCC4)cc3)cc12 | 0.0787 | 0.219 | –
C[C@@H]1CCC[C@H](C)N1Cc1ccc(-c2cnc3[nH]c4cnc(C#N)cc4c3c2)cc1 | 0.0021 | 0.0991 | 0.135
N#Cc1cc2c(cn1)[nH]c1ncc(-c3ccccc3O)cc12 | 0.0417 | > 5 | –
CC(=O)Nc1cccc(-c2cnc3[nH]c4cnc(C#N)cc4c3c2)c1 | 0.0135 | 0.425 | –
CC(C)(c1ccc(-c2cnc3[nH]c4cnc(C#N)cc4c3c2)cc1)N1CCCCC1 | 0.0102 | 0.228 | 0.507
c1ncc(-c2cc3c(cn2)[nH]c2ncc(-c4ccc(CN5CCCCC5)cc4)cc23)s1 | 0.0013 | 0.0627 | 0.496
CC1(C)CCCN(Cc2ccc(-c3cnc4[nH]c5cnc(C#N)cc5c4c3)cc2)C1 | 0.0094 | 0.128 | 3.33
N#Cc1cc2c(cn1)[nH]c1ncc(-c3nc(CN4CCCCC4)cs3)cc12 | 0.0136 | 0.658 | 0.018

Structure (SMILES) | IC50 [1] [µM] | EC50 [2] [µM] | IC50 [3] [µM]
c1cc2c(cn1)[nH]c1ncc(-c3ccc(CN4CCCCC4)cc3)cc12 | 0.0186 | 1.92 | –
CCNC(=O)c1cc2c(cn1)[nH]c1ncc(-c3ccc(CN4CCCCC4)cc3)cc12 | 0.102 | 2.23 | –
Oc1cc2c(cn1)[nH]c1ncc(-c3ccc(CN4CCCCC4)cc3)cc12 | 0.863 | – | –
N#Cc1cc2c(cn1)[nH]c1ncc(-c3ccc(CO)cc3)cc12 | 0.0114 | 0.938 | –
Cn1cc(-c2cc3c(cn2)[nH]c2ncc(-c4ccc(CN5CCCCC5)cc4)cc23)cn1 | 0.00031 | 0.009 | 0.874
CCN1CCc2sc(-c3cnc4[nH]c5cnc(C#N)cc5c4c3)cc2C1 | 0.00078 | 0.0509 | 0.259
OCc1cc2c(cn1)[nH]c1ncc(-c3ccc(CN4CCCCC4)cc3)cc12 | 0.0183 | 0.447 | –
CCNc1cnc2[nH]c3cnc(C#N)cc3c2c1 | 0.0566 | 1.79 | –
N#Cc1cc2c(cn1)[nH]c1ncc(-c3ncc[nH]3)cc12 | 0.0147 | > 5 | –
N#Cc1cc2c(cn1)[nH]c1ncc(-c3ccc(CN4CCC[C@@H](O)C4)cc3)cc12 | 0.0019 | 0.118 | 0.708
N#Cc1cc2c(cn1)[nH]c1ncccc12 | 0.414 | – | –
N#Cc1cc2c(cn1)[nH]c1ncc(-c3cccc(CO)c3)cc12 | 0.0271 | > 5 | –
Cn1ccc(-c2cnc3[nH]c4cnc(C#N)cc4c3c2)n1 | 0.0338 | 2.5 | –
N#Cc1cc2c(cn1)[nH]c1ncc(-c3ccncc3)cc12 | 0.0427 | > 5 | –
NC(=O)c1cc2c(cn1)[nH]c1ncc(-c3ccc(CN4CCCCC4)cc3)cc12 | 0.0043 | 0.292 | 0.217
c1cc(-c2cc3c(cn2)[nH]c2ncc(-c4ccc(CN5CCCCC5)cc4)cc23)cnn1 | 0.0029 | 0.656 | 1.04
N#Cc1cc2c(cn1)[nH]c1ncc(-c3ccc(CN4CCOCC4)cc3)cc12 | 0.0139 | 0.216 | 13.3
N#Cc1cc2c(cn1)[nH]c1ncc(-c3ccc(CN4CCC(C#N)CC4)cc3)cc12 | 0.0116 | 0.339 | 2.69
N#Cc1cc2c(cn1)[nH]c1ncc(-c3ccc(CN4CCC(O)CC4)cc3)cc12 | 0.0018 | 0.144 | 0.378
c1cnc(-c2cc3c(cn2)[nH]c2ncc(-c4ccc(CN5CCCCC5)cc4)cc23)cn1 | 0.0023 | 0.168 | 1.21
c1ncc(-c2cc3c(cn2)[nH]c2ncc(-c4ccc(CN5CCCCC5)cc4)cc23)o1 | 0.00046 | 0.0239 | 0.323
C[C@@H]1C[C@H](C)CN(Cc2ccc(-c3cnc4[nH]c5cnc(C#N)cc5c4c3)cc2)C1 | 0.0042 | 0.209 | 4.1
N#Cc1cc2c(cn1)[nH]c1ncc(-c3ccc(CN4CCCCC4)nc3)cc12 | 0.0053 | 0.54 | 0.187
c1ncc(-c2cc3c(cn2)[nH]c2ncc(-c4ccc(CN5CCCCC5)cc4)cc23)cn1 | 0.0051 | 0.163 | 0.266
